Published values gathered from unrelated publications.
Protocols differ between the studies behind these lines.
Acetylcholinesterase: Acetylcholinesterase (Bos taurus, UniProt P23795)
LDHA: L-lactate dehydrogenase A chain (LDHA, Homo sapiens, UniProt P00338)
GSR: Glutathione reductase, mitochondrial (GSR, Homo sapiens, UniProt P00390)
MAOA: Amine oxidase [flavin-containing] A (MAOA, Homo sapiens, UniProt P21397)
PTPN1: Tyrosine-protein phosphatase non-receptor type 1 (PTPN1, Homo sapiens, UniProt P18031)
Integrin alpha-V/beta-3: Integrin alpha-V/beta-3 (Homo sapiens, UniProt P05106+P06756)

Structure (SMILES) | target | read-out | action | technique | pH | IC50 [µM]
CCOP(=O)(OCC)Oc1ccc2c(C)c(Cl)c(=O)oc2c1 | Acetylcholinesterase | enzyme activity | inhibitor | Ellman | – | 1.04
CC(=O)OC[C@H]1O[C@@H](O[C@H]2[C@H](Oc3cc(O)c4c(=O)cc(-c5ccc(O)c(O)c5)oc4c3)O[C@H](CO)[C@@H](O)[C@@H]2O)[C@H](O)[C@@H](O)[C@@H]1O | LDHA | enzyme activity | inhibitor | – | pH 7.4 | 445
CNC1CC(c2ccc(Cl)c(Cl)c2)c2ccccc21 (centres unmarked) | GSR | enzyme activity | inhibitor | absorbance | – | > 100
COc1cc(Nc2ncc(F)c(Nc3ccc4c(n3)NC(=O)C(C)(C)O4)n2)cc(OC)c1OC | Cathepsin S (CTSS, Homo sapiens, UniProt P25774) | enzyme activity | inhibitor | – | – | 12.6
O=C(Nc1ccc([N+](=O)[O-])cc1[N+](=O)[O-])c1ccc2c(c1)OCO2 | MAOA | enzyme activity | inhibitor | – | – | 0.289
CCCCOc1ccc(C(=O)CCN2CCCCC2)cc1 | Histamine H2 receptor (HRH2, Homo sapiens, UniProt P25021) | ligand displacement | – | radioligand | – | 3.13
CNC(=O)Oc1cccc2c1OC(C)(C)O2 | Acetylcholinesterase | enzyme activity | inhibitor | Ellman | – | 0.195
COc1ccc(/C=C/C(=O)N2CCN(Cc3ccccc3)CC2)cc1OC | MAOA | enzyme activity | inhibitor | fluorescence | – | 63.2
CNC(=O)Oc1cccc2c1OC(C)(C)C2 | Acetylcholinesterase | enzyme activity | inhibitor | Ellman | – | 0.073
COc1c(O[C@@H]2O[C@H](CO)[C@@H](O)[C@H](O)[C@H]2O)cc2oc(-c3ccc(O)cc3)cc(=O)c2c1O | LDHA | enzyme activity | inhibitor | – | pH 7.4 | 210
Nc1c(S(=O)(=O)O)cc(Nc2ccc(Nc3nc(Cl)nc(Nc4cccc(S(=O)(=O)O)c4)n3)c(S(=O)(=O)O)c2)c2c1C(=O)c1ccccc1C2=O | P2X purinoceptor 4 (P2RX4, Homo sapiens, UniProt Q99571) | calcium signal | antagonist | – | – | 3.49
CNC(=O)C(Cc1ccc(C(F)(F)[P-](F)(F)(F)(F)F)cc1)NC(C)=O (centres unmarked) | PTPN1 | enzyme activity | inhibitor | – | – | 872
O=C1C[C@H](c2ccc(O)cc2)Oc2cc(O)ccc21 | MAOA | enzyme activity | inhibitor | – | – | 9.97
C#CCN(C)c1nc(NCCCCC2CCN(Cc3ccccc3)CC2)c(C#N)c(-c2ccccc2)c1C#N | MAOA | enzyme activity | inhibitor | fluorescence | – | 11.6
O=c1c2ccccc2[se]n1-c1ccccc1 | GSR | enzyme activity | inhibitor | absorbance | – | 21.5
NC(=O)c1cccc(-c2cc(OC(=O)NC3CCCCC3)ccc2O)c1 | Monoglyceride lipase (Rattus norvegicus, UniProt Q8R431) | enzyme activity | inhibitor | – | – | > 100
CC[C@H](C)[C@@H]([C@@H](CC(=O)N1CCC[C@H]1[C@H](OC)[C@@H](C)C(=O)N[C@H](C)[C@@H](O)c1ccccc1)OC)N(C)C(=O)[C@@H](NC(=O)[C@H](C(C)C)N(C)C(=O)OCc1ccc(NC(=O)[C@H](C)NC(=O)[C@@H](NC(=O)CCc2cn(CCOCCOCCOCCOCC(=O)NCc3ccc(CN4C(=O)[C@H]5CC(=O)N[C@H](C(=O)O)CC(=O)NCC(=O)N[C@@H](CCCNC(=N)N)C(=O)NC[C@H]4C(=O)N5)cc3)nn2)C(C)C)cc1)C(C)C | Integrin alpha-V/beta-3 | ligand displacement | – | – | – | 0.0362
COc1ccc(N2CCN(C(c3cccs3)C(C)NC(=O)C(=O)NCc3ccco3)CC2)cc1 (centres unmarked) | PTPN1 | enzyme activity | inhibitor | absorbance | pH 7 | 14.4
NC(Cc1ccc(C(=O)[P-](F)(F)(F)(F)F)cc1)C(=O)O (centres unmarked) | PTPN1 | enzyme activity | inhibitor | – | – | 104
CC[C@H](C)[C@@H]([C@@H](CC(=O)N1CCC[C@H]1[C@H](OC)[C@@H](C)C(=O)N[C@H](C)[C@@H](O)c1ccccc1)OC)N(C)C(=O)[C@@H](NC(=O)[C@H](C(C)C)N(C)C(=O)CCc1cn(CCOCCOCCOCCOCC(=O)NCc2ccc(CN3C(=O)[C@H]4CC(=O)N[C@H](C(=O)O)CC(=O)NCC(=O)N[C@@H](CCCNC(=N)N)C(=O)NC[C@H]3C(=O)N4)cc2)nn1)C(C)C | Integrin alpha-V/beta-3 | ligand displacement | – | – | – | 0.0145
